Compound activity (PubChem)
Hits are enriched below; roughly 3.9% of the tested compounds scored in any of these assays.
TMEM16A act = TMEM16A chloride channel activators or potentiators, primary screen, cell-based, HTS; Anoctamin-1 (Mus musculus), Q8BHY3; HEK293 TMEM16A/YFP-H148Q/I152L, iodide quench fluorescence; stronger effect = lower value; B-score at 10 µM; 340,000 tested, 0.3% active;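 active = fluorescence-ratio B-score plate-corrected deviation score at least 3 library SD below zero, with starting fluorescence score within 5 deviations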;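 also: channel opened by trigger with iodide after compound preincubation; score built on the fluorescence ratio of max minus min over baseline; more negative score means more quench and so TMEM16A activation or potentiation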
TAAR1 antag = human TAAR1 antagonists, primary screen, Fluo-8 calcium fluorescence, CHO RD-HGA16 cells. Trace amine-associated receptor 1 (Homo sapiens), Q96RJ0. antagonist. inhibition, % at 3 µM. 360,000 tested, 1.5% active. AID 624466, 2012;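 active = inhibition above a per-plate cutoff, the mean inhibition of test compounds on that plate plus 3 SD, cut at about 49% in these data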;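 also: 0% = DMSO plus EC80 beta-PEA response and 100% = DMSO alone without agonist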
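Test system – hTAAR1-expressing CHO RD-HGA16 cells, Gα16-coupled · Also added – β-PEA at EC80 concentration, post-compound challenge · Compound – 3 µM, single point · Incubation – dye loading 75 min at 37 °C, then 30 min room temperature · Measured by – Fluo-8 intracellular calcium dye fluorescence, real-time kinetic reads · Benchmarks – vehicle and agonist controls · Replicates – singlicate, one well per test compound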
TMEM16A inh = TMEM16A chloride channel inhibitors, primary screen, cell-based, HTS; normalized B-score (activity score, 25-100; higher = stronger inhibition) at 10 µM; 310,000 tested, 1.2% active; Anoctamin-1 (Mus musculus), Q8BHY3; HEK293 TMEM16A/YFP iodide influx fluorescence, ionomycin;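 active = ratio plate-corrected score three or more library SD toward inhibition, starting fluorescence score within five deviations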;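 also: score derived from kinetic fluorescence span divided by baseline fluorescence per well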
CRFBP-R2 block = antagonists of CRF-BP/CRF-R2 complex, primary screen, cell-based, HEK293, calcium dye fluorescence, uHTS; CRF-induced calcium fluorescence; inhibition, % at 11.8 µM; 350,000 tested, 0.59% active;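 active = inhibition of the ligand-induced calcium signal above about 50% at the single tested concentration, limit read from the data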
TAAR1 agonist = human TAAR1 agonists, primary screen, Fluo-8 calcium fluorescence, CHO RD-HGA16 cells; AID 624467, 2012; activation, % at 3 µM; vehicle wells 0%, saturating PEA agonist 100%; 360,000 tested, 0.99% active;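 active = activation above the mean activation of all test compounds in the run plus 3 SD, cut at about 38% in these data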
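Test system: RD-HGA16 (CHO) cells co-expressing Gα16 and hTAAR1; dosing: one-point dosing at 3 µM (nominal); timing: 17-24 h seeding, 75 min 37 °C dye, 30 min RT; signal: kinetic Fluo-8 calcium fluorescence; read-out basis: % activation relative to PEA EC100 response; controls: DMSO and PEA EC100; replicates: n 1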
CRFR2-BP ag = agonists of CRF-BP/CRF-R2 complex, primary screen, cell-based, HEK293, calcium dye fluorescence, uHTS | CRF-binding protein / CRF receptor 2 complex (human) | calcium dye fluorescence (FLIPR); percent of saturating CRF peptide response | activation, % at 13.2 µM | 350,000 tested, 0.46% active;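 active = activation of at least 50%, plus an integration ratio under a set limit after plate pattern correction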;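 also: plate controls were neutral control wells without compound for no effect and CRF at EC100 for full effect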
An asterisk follows results filed as active.

Screening c1ccc(CCNC2=NCCCS2)cc1 returned TMEM16A act inactive, TAAR1 antag 5.7, TMEM16A inh inactive, CRFBP-R2 block 20.5, TAAR1 agonist 0.3 and CRFR2-BP ag 0.5.
`CC(=O)C1=C(O)CCC1=NCCc1ccccc1` gave TMEM16A act inactive, TAAR1 antag -8.4, TMEM16A inh inactive, CRFBP-R2 block 13.1, TAAR1 agonist 1.0 and CRFR2-BP ag 0.1.
Screening Cc1cc(C(=O)NC2CCCc3c2cnn3-c2ccc(C(C)(C)C)cc2)nn1C (stereo not given) returned TMEM16A act inactive, TAAR1 antag 4.0, TMEM16A inh 25*, CRFBP-R2 block -1.4, TAAR1 agonist -1.7 and CRFR2-BP ag -0.9.
Screening N#Cc1cccc(NC(=O)c2cc(C3CCCCN3S(=O)(=O)c3cccc4cccnc34)on2)c1 (stereo not given) returned TAAR1 antag 32.9 and TAAR1 agonist 2.6.
For COc1ccc(CCN2CC(C(=O)NCCc3cccnc3)CCC2=O)cc1 (stereo not given) the results were TMEM16A act inactive, TAAR1 antag -3.7, TMEM16A inh inactive, CRFBP-R2 block -4.1, TAAR1 agonist 0.2 and CRFR2-BP ag -1.1.
`O=C(Cc1cccs1)Nc1nc2c(ccc3ccccc32)s1` gave TMEM16A act inactive, TAAR1 antag 31.9, TMEM16A inh inactive, CRFBP-R2 block 53.2*, TAAR1 agonist 2.0 and CRFR2-BP ag 8.1.
For Cc1ccccc1NS(=O)(=O)c1cc2c(cc1C)NC(=O)CO2 the results were TMEM16A act inactive, TAAR1 antag 4.8, TMEM16A inh inactive, CRFBP-R2 block -84.6, TAAR1 agonist 1.7 and CRFR2-BP ag 59.9*.
COC(=O)c1ccc(C(=O)OC)c(NC(=O)CN2CCN(c3ccccc3)CC2)c1 was read as TMEM16A act inactive, TAAR1 antag -2.0, TMEM16A inh inactive, CRFBP-R2 block -7.5, TAAR1 agonist 2.5 and CRFR2-BP ag 1.6.
Screening O=C(NCc1ccc(C(F)(F)F)cc1)c1ccc2c(c1)S(=O)(=O)c1ccccc1C2=O returned TMEM16A act inactive, TAAR1 antag -0.4, TMEM16A inh inactive, CRFBP-R2 block 5.3, TAAR1 agonist 13.2 and CRFR2-BP ag -1.4.
For O=C1NC(=Nc2ccccc2Cl)S/C1=C\c1cc([N+](=O)[O-])ccc1O the results were TMEM16A act inactive, TAAR1 antag 26.6, TMEM16A inh inactive, CRFBP-R2 block -44.2, TAAR1 agonist 11.5 and CRFR2-BP ag 60.8*.
`c1ccc(-c2cn(C[C@H]3CC[C@@H]([C@@H]4CC[C@H](Cn5cc(-c6ccccc6)nn5)O4)O3)nn2)cc1` gave TMEM16A act inactive, TAAR1 antag 8.6, TMEM16A inh inactive, CRFBP-R2 block -5.5, TAAR1 agonist 12.9 and CRFR2-BP ag 0.0.
`COc1ccc(S(=O)(=O)N2CCCCCC2)cc1C(=O)N(C)Cc1ccc(C(C)(C)C)cc1` gave TMEM16A act inactive, TAAR1 antag -29.4, TMEM16A inh 25*, CRFBP-R2 block 78.5*, TAAR1 agonist 1.0 and CRFR2-BP ag 2.4.
For Cc1noc(C)c1NC(=O)N(C)C[C@@H]1OCc2cnnn2CCCC(=O)N([C@@H](C)CO)C[C@@H]1C the results were TAAR1 antag -16.8, CRFBP-R2 block -8.0, TAAR1 agonist 0.4 and CRFR2-BP ag 0.3.
CC(C)Cc1ccc(C(C)C(=O)OCC(=O)c2c[nH]c3ccccc23)cc1 (stereo not given) was read as TMEM16A act inactive, TAAR1 antag 21.9, TMEM16A inh 100*, CRFBP-R2 block -62.8, TAAR1 agonist 54.5* and CRFR2-BP ag 32.1.
Screening O=C(Cc1cccs1)NCCSc1c(-c2ccc(Cl)cc2)[nH]c2ccccc12 returned TMEM16A act inactive, TAAR1 antag 49.0*, TMEM16A inh inactive, CRFBP-R2 block 10.5, TAAR1 agonist 1.0 and CRFR2-BP ag -1.6.
`CC(=O)Nc1ccc(NS(=O)(=O)c2ccccc2)cc1` gave TMEM16A act inactive, TAAR1 antag 8.0, TMEM16A inh inactive, CRFBP-R2 block -1.7, TAAR1 agonist 4.4 and CRFR2-BP ag 0.3.
Screening Cc1ccc(CN2CCc3c(OCC(=O)Nc4cc(C)ccc4C)cccc3C2=O)cc1 returned TMEM16A inh inactive.
CCOc1ccc(N(C(C)C(=O)Nc2cccnc2)S(C)(=O)=O)cc1 (stereo not given) was read as TMEM16A act inactive, TAAR1 antag -18.3, TMEM16A inh inactive, CRFBP-R2 block -1.5, TAAR1 agonist 1.9 and CRFR2-BP ag 0.2.
CCC(C)(C)C1CCC2(CC1)NC(CO)(CO)CO2 (stereo not given) was read as TMEM16A act -4.87*, TAAR1 antag 12.1, TMEM16A inh inactive, CRFBP-R2 block 6.3, TAAR1 agonist 6.1 and CRFR2-BP ag -1.4.
`Cc1sc(NC(=S)NC(=O)c2ccccc2)c(C#N)c1C` gave TMEM16A act inactive, TAAR1 antag -17.2, TMEM16A inh inactive, CRFBP-R2 block -23.9, TAAR1 agonist 3.9 and CRFR2-BP ag -0.8.
Cn1c(Oc2ccc(F)cc2)c(C=O)c2ccccc21 was read as TMEM16A act inactive, TAAR1 antag -2.9, TMEM16A inh inactive, CRFBP-R2 block 22.3, TAAR1 agonist 7.2 and CRFR2-BP ag -1.7.
`Cn1ncc2c(NCCc3ccccc3)nc(Cl)nc21` gave TMEM16A act inactive, TAAR1 antag 43.1, CRFBP-R2 block -6.6, TAAR1 agonist 37.8* and CRFR2-BP ag 3.3.
COc1ccc(NC(=O)C2CCN(Cc3cnn(-c4ccccc4)c3-n3cccc3)CC2)cc1OC was read as TMEM16A act inactive, TAAR1 antag -23.1, TMEM16A inh inactive, CRFBP-R2 block 7.5, TAAR1 agonist 2.5 and CRFR2-BP ag -1.0.
`CN1CCN(C2Cc3ccccc3Sc3cc(C(F)(F)F)ccc32)CC1` (stereo not given) gave TMEM16A act inactive, TAAR1 antag 30.3, TMEM16A inh inactive, CRFBP-R2 block -12.6, TAAR1 agonist 51.3* and CRFR2-BP ag 1.2.
Cc1ccccc1-n1sc2cc(F)ccc2c1=O was read as TMEM16A act inactive, TAAR1 antag 39.5, TMEM16A inh inactive, CRFBP-R2 block 20.9, TAAR1 agonist 44.0* and CRFR2-BP ag 27.5.
